Data from ChEMBL document CHEMBL5236607, “Membrane-Active Cyclic Amphiphilic Peptides: Broad-Spectrum Antibacterial Activity Alone and in Combination with Antibiotics” (J Med Chem, 2022).
The source made the active and inactive calls. The calls are words filed in the database; no cut-off is given here. Peptide text beside a SMILES is read from it.

Columns and labels:
[1] = system: Staphylococcus aureus; assay: Synergistic antibacterial activity against methicillin resistant Staphylococcus aureus ATCC BAA-1556 fractional inhibitory concentration incubated for 24 hrs in presence of Ciprofloxacin by checkerboard assay; format: functional
How it was run: (§1)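 Checkerboard assay. Inoculum from an LB overnight culture at 0.5 McFarland, diluted 1/150 in MH media. […] Incubated 37 °C for 24 h. FICI = MIC combination/MIC alone summed over both agents. Triplicate.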

[2] = system: Escherichia coli; assay: Synergistic antibacterial activity against Escherichia coli ATCC 25922 fractional inhibitory concentration incubated for 24 hrs in presence of meropenem by checkerboard assay; format: functional; how it was run: as §1
[3] = system: Klebsiella pneumoniae; assay: Antibacterial activity against Klebsiella pneumoniae ATCC 700603 after 24 hrs by microbroth dilution method; format: functional
[4] = system: Klebsiella pneumoniae; assay: Antibacterial activity against carbapenem resistant Klebsiella pneumoniae ATCC BAA 1705 after 24 hrs by microbroth dilution method; format: functional
[5] = system: Escherichia coli; assay: Induction of resistance development in Escherichia coli ATCC BAA-2452 assessed as increase in MIC by microtiter plate reader assay; format: functional, organism-based
How it was run: (§2)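 Serial passage resistance assay with 2-fold microdilution MICs in 96-well plates. Each passage takes the well with the highest concentration still permitting growth, adjusts it to 0.5 McFarland, and dilutes it to a final 5 × 10^5 CFU/mL for the next passage. Eighteen passages; MIC recorded at each. Triplicate.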

[6] = system: Cell membrane; assay: Membrano-lytic activity against Escherichia coli assessed as change in morphology at 4 times MIC after 1 hr by SEM analysis; format: subcellular
How it was run: (§3)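 E. coli ATCC BAA-2452 from overnight culture, suspended at 10^7 CFU/mL in 10 mM PBS pH 7.4. […] Fixed in 4% glutaraldehyde in cacodylate buffer pH 7.4 for 3 h at 4 °C, ethanol-dehydrated, HMDS-dried, Au/Pd-coated, then imaged by FE-SEM.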

[7] = system: Staphylococcus aureus; assay: Bactericidal activity against methicillin resistant Staphylococcus aureus assessed as reduction in bacterial cells by time kill assay; format: functional, organism-based; settings: TDE = time-dependent effect
How it was run: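 Time-kill in Müller–Hinton media. […] Aliquots taken at 0–24 h, serially diluted and plated on MH agar. CFU counted after 24 h at 37 °C. Two independent experiments in triplicate.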

[8] = system: Pseudomonas aeruginosa; assay: Synergistic antibacterial activity against Pseudomonas aeruginosa ATCC […] assessed as fractional inhibitory concentration index incubated for 24 hrs in presence of tobramycin by checkerboard assay; format: functional
[9] = system: Cell membrane; assay: Membrano-lytic activity against Escherichia coli assessed as loss of membrane fluidity at 4 times MIC after 1 hr by SEM analysis; format: subcellular; how it was run: as §3
[10] = system: Staphylococcus aureus; assay: Induction of resistance development in methicillin resistant Staphylococcus aureus ATCC BAA-1556 assessed as increase in MIC by microtiter plate reader assay; format: functional, organism-based; how it was run: as §2

Row | SMILES | FIC [1] | FIC [2] | MIC [3] | MIC [4] | Activity [5] | Activity [6] | Activity [7] | fractional inhibitory concentration index (FICI) [8] | Activity [9] | Activity [10]
1 | N=C(N)NCCC[C@@H]1NC(=O)[C@H](CCCNC(=N)N)NC(=O)[C@H](CCCNC(=N)N)NC(=O)[C@H](CCCNC(=N)N)NC(=O)[C@H](Cc2c[nH]c3ccccc23)NC(=O)[C@H](Cc2c[nH]c3ccccc23)NC(=O)[C@H](Cc2c[nH]c3ccccc23)NC(=O)[C@H](Cc2c[nH]c3ccccc23)NC(=O)[C@H](CCCNC(=N)N)NC(=O)[C@H](CCCNC(=N)N)NC1=O (cyclo(RRRRRRWWWW)) | 0.25 | 0.125 | – | – | – | – | – | – | – | –
2 | N=C(N)NCCC[C@@H]1NC(=O)[C@H](CCCNC(=N)N)NC(=O)[C@H](CCCNC(=N)N)NC(=O)[C@H](Cc2c[nH]c3ccccc23)NC(=O)[C@H](Cc2c[nH]c3ccccc23)NC(=O)[C@H](Cc2c[nH]c3ccccc23)NC(=O)[C@H](Cc2c[nH]c3ccccc23)NC(=O)[C@H](CCCNC(=N)N)NC(=O)[C@H](CCCNC(=N)N)NC1=O | – | – | > 64 µg/mL | > 64 µg/mL | inactive | Active | Tde | 0.5 | Active | inactive
